Several values for one entry are separate records, joined by “and”; a condition that tells them apart may be missing. Equal values may be shown once.
How the values were obtained:
Format in all cases: toxicity, cell-based
Fibroblast [1] = assay: Multiplex assay against human fibroblast; settings: 10 µM, compound concentration 10 uM
How it was run: (§1)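 With compound added, live cells were imaged on a CQ1 microscope at 37°C and 5% CO2; staining with Hoechst33342, BioTracker Green Microtubule Cytoskeleton Dye, MitoTracker Red and Annexin V Alexa Fluor 680 had been done at seeding. The CellPathfinder machine-learning gating scheme split cells into Hoechst high-intensity objects or normal cells, normal cells into healthy, pyknosed or fragmented nuclei, and pyknosed cells into mitotic or apoptotic. The tubulin, mitochondrial-mass and membrane-permeability phenotypes are per cents of healthy-nucleus cells.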

HEK-293T [2] = assay: Multiplex assay against HEK293T; settings: human, 10 µM, compound concentration 10 uM; how it was run: as §1
U2OS [3] = assay: Multiplex assay against U2OS; settings: human, 10 µM, compound concentration 10 uM; how it was run: as §1
HEK-293T [4] = assay: Incucyte cell viability with HEK293T; settings: human, 10 µM, compound concentration 10 uM; further: filed as whole numbers so only -1 and 0 and 1 occur
Fibroblast [5] = assay: Incucyte cell viability with human fibroblast; settings: 10 µM, compound concentration 10 uM; further: filed as whole numbers so only -1 and 0 and 1 occur
U2OS [6] = assay: Incucyte cell viability with U2OS; settings: human, 10 µM, compound concentration 10 uM; further: filed as whole numbers so only -1 and 0 and 1 occur
[7] = 6 h, replicate number 1, timepoint 6 hours
[8] = 12 h, replicate number 1, timepoint 12 hours
[9] = 18 h, replicate number 1, timepoint 18 hours
[10] = 24 h, replicate number 1, timepoint 24 hours

Compound: COc1cc(C)c(Sc2cnc(NC(=O)c3ccc(CNC(C)C(C)(C)C)cc3)s2)cc1C(=O)N1CCN(C(C)=O)CC1 (stereo not drawn)
- Population Apoptotic (%) (Fibroblast [1]; 12 h, replicate 1): 67% and 75%
- Population Fragmented Nuclei (%) (Fibroblast [1]; 12 h, replicate 1): 22% and 35%
- Population Healthy Nuclei (%) (Fibroblast [1]; 12 h, replicate 1): 60% and 50%
- Population Hoechst High Intensity Objects (%) (Fibroblast [1]; 12 h, replicate 1): 12%
- Population Membrane Permeable-Phenotype (%) (Fibroblast [1]; 12 h, replicate 1): 6%
- Population Mitotic Cells (%) (Fibroblast [1]; 12 h, replicate 1): 32% and 25%
- Population Normal (%) (Fibroblast [1]; 12 h, replicate 1): 87%
- Population Pyknosed Nuclei (%) (Fibroblast [1]; 12 h, replicate 1): 14%
- Population Tubulin-Different-Phenotype (%) (Fibroblast [1]; 12 h, replicate 1): 4% and 12%
- Total Cell Count (Fibroblast [1]; 12 h, replicate 1): 276 and 186
- Population Apoptotic (%) (Fibroblast [1]; 12 h, replicate 2): 50% and 40%
- Population Fragmented Nuclei (%) (Fibroblast [1]; 12 h, replicate 2): 46% and 56%
- Population Healthy Nuclei (%) (Fibroblast [1]; 12 h, replicate 2): 38% and 33%
- Population Hoechst High Intensity Objects (%) (Fibroblast [1]; 12 h, replicate 2): 29% and 43%
- Population Membrane Permeable-Phenotype (%) (Fibroblast [1]; 12 h, replicate 2): 10% and 11%
- Population Mitochondria Different-Phenotype (%) (Fibroblast [1]; 12 h, replicate 2): 10% and 27%
- Population Mitotic Cells (%) (Fibroblast [1]; 12 h, replicate 2): 50% and 60%
- Population Normal (%) (Fibroblast [1]; 12 h, replicate 2): 70% and 56%
- Population Pyknosed Nuclei (%) (Fibroblast [1]; 12 h, replicate 2): 16% and 9%
- Total Cell Count (Fibroblast [1]; 12 h, replicate 2): 71 and 94
- Population Apoptotic (%) (Fibroblast [1]; 24 h, replicate 1): 57% and 91%
- Population Fragmented Nuclei (%) (Fibroblast [1]; 24 h, replicate 1): 18% and 31%
- Population Healthy Nuclei (%) (Fibroblast [1]; 24 h, replicate 1): 69% and 53%
- Population Hoechst High Intensity Objects (%) (Fibroblast [1]; 24 h, replicate 1): 17% and 13%
- Population Membrane Permeable-Phenotype (%) (Fibroblast [1]; 24 h, replicate 1): 9% and 6%
- Population Normal (%) (Fibroblast [1]; 24 h, replicate 1): 82% and 86%
- Population Pyknosed Nuclei (%) (Fibroblast [1]; 24 h, replicate 1): 14%
- Total Cell Count (Fibroblast [1]; 24 h, replicate 1): 264 and 192
- Population Apoptotic (%) (Fibroblast [1]; 24 h, replicate 2): 33% and 66%
- Population Fragmented Nuclei (%) (Fibroblast [1]; 24 h, replicate 2): 46% and 54%
- Population Healthy Nuclei (%) (Fibroblast [1]; 24 h, replicate 2): 42% and 33%
- Population Hoechst High Intensity Objects (%) (Fibroblast [1]; 24 h, replicate 2): 23% and 42%
- Population Membrane Permeable-Phenotype (%) (Fibroblast [1]; 24 h, replicate 2): 8% and 22%
- Population Mitotic Cells (%) (Fibroblast [1]; 24 h, replicate 2): 66% and 33%
- Population Normal (%) (Fibroblast [1]; 24 h, replicate 2): 76% and 57%
- Population Pyknosed Nuclei (%) (Fibroblast [1]; 24 h, replicate 2): 11%
- Total Cell Count (Fibroblast [1]; 24 h, replicate 2): 71 and 92
- Population Apoptotic (%) (HEK-293T [2]; 12 h, replicate 1): 22% and 18%
- Population Fragmented Nuclei (%) (HEK-293T [2]; 12 h, replicate 1): 20% and 17%
- Population Healthy Nuclei (%) (HEK-293T [2]; 12 h, replicate 1): 47% and 68%
- Population Hoechst High Intensity Objects (%) (HEK-293T [2]; 12 h, replicate 1): 19% and 8%
- Population Membrane Permeable-Phenotype (%) (HEK-293T [2]; 12 h, replicate 1): 6% and 3%
- Population Mitotic Cells (%) (HEK-293T [2]; 12 h, replicate 1): 77% and 81%
- Population Normal (%) (HEK-293T [2]; 12 h, replicate 1): 80% and 91%
- Population Pyknosed Nuclei (%) (HEK-293T [2]; 12 h, replicate 1): 31% and 13%
- Total Cell Count (HEK-293T [2]; 12 h, replicate 1): 653 and 686
- Population Fragmented Nuclei (%) (HEK-293T [2]; 12 h, replicate 2): 4% and 5%
- Population Healthy Nuclei (%) (HEK-293T [2]; 12 h, replicate 2): 86% and 89%
- Population Hoechst High Intensity Objects (%) (HEK-293T [2]; 12 h, replicate 2): 3% and 2%
- Population Membrane Permeable-Phenotype (%) (HEK-293T [2]; 12 h, replicate 2): 1%
- Population Mitochondria Different-Phenotype (%) (HEK-293T [2]; 12 h, replicate 2): 22% and 9%
- Population Mitotic Cells (%) (HEK-293T [2]; 12 h, replicate 2): 85% and 95%
- Population Normal (%) (HEK-293T [2]; 12 h, replicate 2): 96% and 97%
- Population Pyknosed Nuclei (%) (HEK-293T [2]; 12 h, replicate 2): 9% and 4%
- Total Cell Count (HEK-293T [2]; 12 h, replicate 2): 1194 and 1652
- Population Apoptotic (%) (HEK-293T [2]; 24 h, replicate 1): 28% and 21%
- Population Fragmented Nuclei (%) (HEK-293T [2]; 24 h, replicate 1): 19% and 13%
- Population Healthy Nuclei (%) (HEK-293T [2]; 24 h, replicate 1): 65% and 78%
- Population Hoechst High Intensity Objects (%) (HEK-293T [2]; 24 h, replicate 1): 14% and 6%
- Population Membrane Permeable-Phenotype (%) (HEK-293T [2]; 24 h, replicate 1): 10% and 6%
- Population Mitotic Cells (%) (HEK-293T [2]; 24 h, replicate 1): 71% and 78%
- Population Normal (%) (HEK-293T [2]; 24 h, replicate 1): 85% and 93%
- Population Pyknosed Nuclei (%) (HEK-293T [2]; 24 h, replicate 1): 14% and 7%
- Total Cell Count (HEK-293T [2]; 24 h, replicate 1): 664 and 754
- Population Apoptotic (%) (HEK-293T [2]; 24 h, replicate 2): 7% and 4%
- Population Fragmented Nuclei (%) (HEK-293T [2]; 24 h, replicate 2): 15% and 22%
- Population Healthy Nuclei (%) (HEK-293T [2]; 24 h, replicate 2): 81% and 74%
- Population Hoechst High Intensity Objects (%) (HEK-293T [2]; 24 h, replicate 2): 3%
- Population Membrane Permeable-Phenotype (%) (HEK-293T [2]; 24 h, replicate 2): 8% and 5%
- Population Mitochondria Different-Phenotype (%) (HEK-293T [2]; 24 h, replicate 2): 5% and 2%
- Population Mitotic Cells (%) (HEK-293T [2]; 24 h, replicate 2): 92% and 95%
- Population Normal (%) (HEK-293T [2]; 24 h, replicate 2): 96%
- Population Pyknosed Nuclei (%) (HEK-293T [2]; 24 h, replicate 2): 3% and 2%
- Total Cell Count (HEK-293T [2]; 24 h, replicate 2): 2038 and 2847
- Population Apoptotic (%) (U2OS [3]; 12 h, replicate 1): 33% and 44%
- Population Fragmented Nuclei (%) (U2OS [3]; 12 h, replicate 1): 6% and 2%
- Population Healthy Nuclei (%) (U2OS [3]; 12 h, replicate 1): 84%
- Population Hoechst High Intensity Objects (%) (U2OS [3]; 12 h, replicate 1): 3% and 4%
- Population Mitochondria Different-Phenotype (%) (U2OS [3]; 12 h, replicate 1): 12% and 33%
- Population Mitotic Cells (%) (U2OS [3]; 12 h, replicate 1): 66% and 55%
- Population Normal (%) (U2OS [3]; 12 h, replicate 1): 96% and 95%
- Population Pyknosed Nuclei (%) (U2OS [3]; 12 h, replicate 1): 8% and 6%
- Population Tubulin-Different-Phenotype (%) (U2OS [3]; 12 h, replicate 1): 32%
- Total Cell Count (U2OS [3]; 12 h, replicate 1): 180 and 143
- Population Apoptotic (%) (U2OS [3]; 12 h, replicate 2): 0%
- Population Fragmented Nuclei (%) (U2OS [3]; 12 h, replicate 2): 5%
- Population Healthy Nuclei (%) (U2OS [3]; 12 h, replicate 2): 90% and 89%
- Population Hoechst High Intensity Objects (%) (U2OS [3]; 12 h, replicate 2): 12% and 8%
- Population Mitochondria Different-Phenotype (%) (U2OS [3]; 12 h, replicate 2): 16% and 15%
- Population Mitotic Cells (%) (U2OS [3]; 12 h, replicate 2): 100%
- Population Normal (%) (U2OS [3]; 12 h, replicate 2): 87% and 91%
- Population Pyknosed Nuclei (%) (U2OS [3]; 12 h, replicate 2): 3% and 4%
- Population Tubulin-Different-Phenotype (%) (U2OS [3]; 12 h, replicate 2): 24% and 19%
- Total Cell Count (U2OS [3]; 12 h, replicate 2): 98 and 130
- Population Apoptotic (%) (U2OS [3]; 24 h, replicate 1): 78% and 28%
- Population Fragmented Nuclei (%) (U2OS [3]; 24 h, replicate 1): 2% and 4%
- Population Healthy Nuclei (%) (U2OS [3]; 24 h, replicate 1): 90% and 92%
- Population Hoechst High Intensity Objects (%) (U2OS [3]; 24 h, replicate 1): 1%
- Population Membrane Permeable-Phenotype (%) (U2OS [3]; 24 h, replicate 1): 7%
- Population Mitochondria Different-Phenotype (%) (U2OS [3]; 24 h, replicate 1): 14% and 24%
- Population Normal (%) (U2OS [3]; 24 h, replicate 1): 98%
- Population Pyknosed Nuclei (%) (U2OS [3]; 24 h, replicate 1): 6% and 3%
- Population Tubulin-Different-Phenotype (%) (U2OS [3]; 24 h, replicate 1): 18% and 34%
- Total Cell Count (U2OS [3]; 24 h, replicate 1): 222 and 212
- Population Apoptotic (%) (U2OS [3]; 24 h, replicate 2): 18% and 40%
- Population Fragmented Nuclei (%) (U2OS [3]; 24 h, replicate 2): 3% and 7%
- Population Healthy Nuclei (%) (U2OS [3]; 24 h, replicate 2): 80% and 89%
- Population Hoechst High Intensity Objects (%) (U2OS [3]; 24 h, replicate 2): 10% and 7%
- Population Membrane Permeable-Phenotype (%) (U2OS [3]; 24 h, replicate 2): 15% and 5%
- Population Mitochondria Different-Phenotype (%) (U2OS [3]; 24 h, replicate 2): 25% and 33%
- Population Mitotic Cells (%) (U2OS [3]; 24 h, replicate 2): 81% and 60%
- Population Normal (%) (U2OS [3]; 24 h, replicate 2): 89% and 92%
- Population Pyknosed Nuclei (%) (U2OS [3]; 24 h, replicate 2): 16%
- Population Tubulin-Different-Phenotype (%) (U2OS [3]; 24 h, replicate 2): 15% and 28%
- Total Cell Count (U2OS [3]; 24 h, replicate 2): 108 and 162
- Growth Rate (HEK-293T [4]; [7]): 0
- Growth Rate (HEK-293T [4]; [8]): 0
- Growth Rate (HEK-293T [4]; [9]): 0
- Growth Rate (HEK-293T [4]; [10]): 0
- Growth Rate (Fibroblast [5]; [7]): 0
- Growth Rate (Fibroblast [5]; [8]): 0
- Growth Rate (Fibroblast [5]; [9]): 0
- Growth Rate (Fibroblast [5]; [10]): 0
- Growth Rate (U2OS [6]; 0 h, replicate number 1, timepoint 0 hours): 0
- Growth Rate (U2OS [6]; [7]): 0
- Growth Rate (U2OS [6]; [8]): 0
- Growth Rate (U2OS [6]; [9]): 0
- Growth Rate (U2OS [6]; [10]): 0

— ChEMBL document CHEMBL4689842, “EUbOPEN Chemogenomics Library wave 1” (2021)
